The source of these data is ChEMBL document CHEMBL2176927 (J Med Chem, 2012).

For orientation: IC50 means the midpoint of a concentration-inhibition curve. The term AUC denotes the area under the concentration-time curve, a measure of exposure. The low end stands for low exposure, the high end for high exposure. The term clearance denotes the rate of elimination divided by the concentration. As usually defined, the bioavailability is dose-corrected exposure relative to a reference, in per cent. A low value points to poor availability. In general, half-life refers to the time needed for the level to fall by half in the phase considered. A low value points to fast loss.

Data set [1] can be described thus: Inhibition of mTORC2 in human pTEN deficient NCI-PC3 cells assessed as reduction of Akt phosphorylation at Ser473. Type of data set: cell-based.
A further data set concerns the target Cytochrome P450 2C19 (Homo sapiens, UniProt P33261). The data set can be described thus: Inhibition of CYP2C19-mediated mephenytoin metabolism. Type of data set: ADME. To be noted: recombinant enzyme.
A further data set concerns the target Cytochrome P450 2D6 (Homo sapiens, UniProt P10635). The data set is described as follows: Inhibition of CYP2D6-mediated dextromethorphan metabolism. To be noted: recombinant enzyme. Type of data set: ADME.
The subject of the next data set is PC-3. The data set is described as follows: Cytotoxicity against human pTEN deficient PC3 after 3 days. Type of data set: functional, cell-based. To be noted: PC-3, 72 h.
Data set [2] is described as follows: Cytotoxicity against human MCF7/neo expressing HER2 after 3 days. Type of data set: functional.
The next data set deals with Cytochrome P450 2C9 (Homo sapiens, UniProt P11712). The data set is described as follows: Inhibition of CYP2C9-mediated warfarin metabolism. To be noted: recombinant enzyme. Type of data set: ADME.
The next data set deals with T1, Cytochrome P450 1A2 (Homo sapiens, UniProt P05177).
T1 sequence (P05177 whole entry): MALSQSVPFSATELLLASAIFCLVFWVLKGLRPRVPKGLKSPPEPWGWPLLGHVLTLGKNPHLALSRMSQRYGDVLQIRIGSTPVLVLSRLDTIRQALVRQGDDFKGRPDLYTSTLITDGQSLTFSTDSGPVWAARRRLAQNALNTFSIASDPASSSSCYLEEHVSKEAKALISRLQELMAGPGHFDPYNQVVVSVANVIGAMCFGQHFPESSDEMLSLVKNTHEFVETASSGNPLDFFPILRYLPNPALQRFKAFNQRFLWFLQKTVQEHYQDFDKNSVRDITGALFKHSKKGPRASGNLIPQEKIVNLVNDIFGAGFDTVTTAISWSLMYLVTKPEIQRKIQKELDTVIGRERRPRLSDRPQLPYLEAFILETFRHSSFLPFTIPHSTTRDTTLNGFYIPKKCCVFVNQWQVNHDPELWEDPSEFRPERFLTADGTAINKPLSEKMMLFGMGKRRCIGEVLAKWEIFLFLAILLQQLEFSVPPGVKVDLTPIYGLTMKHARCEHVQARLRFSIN
The data set is described as follows: Inhibition of CYP1A2-mediated phenacetin metabolism. The conditions noted are these: recombinant enzyme. Type of data set: ADME.

The next data set has as its target Cytochrome P450 3A4 (Homo sapiens, UniProt P08684). The data set is described as follows: Inhibition of CYP3A4-mediated midazolam and testosterone metabolism. Type of data set: ADME. The conditions noted are these: recombinant enzyme.
A short description of data set [3]: Clearance in rat liver microsomes. Type of data set: ADME, Microsome. A digest of the protocol: (§1)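 Hepatic clearance (Clhep) predicted from incubation with human, rat or mouse liver microsomes.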
For orientation: Liver microsomes are a subcellular fraction often used to study metabolism.

Data set [4] can be described thus: Clearance in mouse liver microsomes. Type of data set: ADME, Microsome. In a few lines: as §1
Data set [5] is described as follows: Plasma protein binding in human. Type of data set: ADME, cell-free. To be noted: read-out: PPB (converted).
Data set [6] can be described thus: AUC in mouse at 5 mg/kg, po. Type of data set: ADME, organism-based. More on the design: dose 5 mg/kg, route oral. The conditions noted are these: plasma.
A short description of data set [7]: Clearance in mouse at 1 mg/kg, iv. Type of data set: ADME, organism-based. More on the design: dose 1 mg/kg, route intravenous. To be noted: in vivo.
The nature of data set [8]: Plasma protein binding in rat. Type of data set: ADME, cell-free. The conditions noted are these: read-out: PPB (converted).
The nature of data set [9]: Plasma protein binding in mouse. The conditions noted are these: read-out: PPB (converted). Type of data set: ADME, cell-free.
Data set [10] is described as follows: Oral bioavailability in mouse at 5 mg/kg. Type of data set: ADME, organism-based. The conditions noted are these: in vivo.
Data set [11] is described as follows: Volume of distribution at steady state in mouse at 1 mg/kg, iv. Type of data set: ADME, organism-based. Further details: dose 1 mg/kg, route intravenous. To be noted: in vivo, read-out: Vdss.
Data set [12] in a line: Half life in mouse at 1 mg/kg, iv. To be noted: in vivo. Type of data set: ADME, organism-based. Further details: dose 1 mg/kg, route intravenous.
Data set [13] is described as follows: Clearance in human liver microsomes. Type of data set: ADME, Microsome. A digest of the protocol:
as §1

Cytochrome P450 2D6, sequence (P10635 whole entry): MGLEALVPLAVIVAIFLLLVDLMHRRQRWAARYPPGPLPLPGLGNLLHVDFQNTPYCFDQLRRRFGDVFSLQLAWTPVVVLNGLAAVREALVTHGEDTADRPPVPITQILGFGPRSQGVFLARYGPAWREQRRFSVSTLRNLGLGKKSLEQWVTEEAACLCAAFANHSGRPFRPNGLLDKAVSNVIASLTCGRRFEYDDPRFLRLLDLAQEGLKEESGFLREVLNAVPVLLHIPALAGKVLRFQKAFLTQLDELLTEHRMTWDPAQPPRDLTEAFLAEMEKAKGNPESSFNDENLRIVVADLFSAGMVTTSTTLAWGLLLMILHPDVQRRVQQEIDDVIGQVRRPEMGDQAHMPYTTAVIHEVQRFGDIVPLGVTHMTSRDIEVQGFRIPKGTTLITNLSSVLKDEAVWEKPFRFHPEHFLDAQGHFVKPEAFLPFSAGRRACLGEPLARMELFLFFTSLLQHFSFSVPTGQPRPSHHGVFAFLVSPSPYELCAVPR
Cytochrome P450 3A4, sequence (P08684 whole entry): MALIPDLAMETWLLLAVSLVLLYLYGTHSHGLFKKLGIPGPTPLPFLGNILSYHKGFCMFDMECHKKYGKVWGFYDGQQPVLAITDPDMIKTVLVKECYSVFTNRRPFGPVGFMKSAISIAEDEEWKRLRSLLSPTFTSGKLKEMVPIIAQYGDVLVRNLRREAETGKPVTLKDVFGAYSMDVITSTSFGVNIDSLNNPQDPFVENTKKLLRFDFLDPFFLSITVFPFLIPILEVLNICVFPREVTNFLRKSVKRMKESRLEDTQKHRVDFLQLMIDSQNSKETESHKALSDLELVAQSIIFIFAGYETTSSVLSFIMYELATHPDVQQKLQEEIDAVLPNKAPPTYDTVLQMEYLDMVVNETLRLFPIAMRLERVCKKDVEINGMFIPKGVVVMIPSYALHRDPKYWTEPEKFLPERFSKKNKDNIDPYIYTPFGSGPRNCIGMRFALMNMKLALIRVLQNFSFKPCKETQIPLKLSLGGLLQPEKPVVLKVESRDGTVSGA
Cytochrome P450 2C19, sequence (P33261 whole entry): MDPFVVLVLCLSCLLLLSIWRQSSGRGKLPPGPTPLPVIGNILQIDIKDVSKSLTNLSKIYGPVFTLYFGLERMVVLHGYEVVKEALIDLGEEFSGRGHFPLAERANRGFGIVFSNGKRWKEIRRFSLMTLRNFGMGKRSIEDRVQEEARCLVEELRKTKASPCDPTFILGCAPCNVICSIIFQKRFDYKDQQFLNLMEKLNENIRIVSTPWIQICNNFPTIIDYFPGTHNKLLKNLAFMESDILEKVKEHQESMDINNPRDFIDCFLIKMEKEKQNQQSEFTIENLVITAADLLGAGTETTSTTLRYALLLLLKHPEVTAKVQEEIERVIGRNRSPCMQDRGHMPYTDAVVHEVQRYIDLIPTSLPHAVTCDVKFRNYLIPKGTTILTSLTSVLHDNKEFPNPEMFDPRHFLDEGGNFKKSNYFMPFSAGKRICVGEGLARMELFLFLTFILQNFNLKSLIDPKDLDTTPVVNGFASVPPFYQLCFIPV
Cytochrome P450 2C9, sequence (P11712 whole entry): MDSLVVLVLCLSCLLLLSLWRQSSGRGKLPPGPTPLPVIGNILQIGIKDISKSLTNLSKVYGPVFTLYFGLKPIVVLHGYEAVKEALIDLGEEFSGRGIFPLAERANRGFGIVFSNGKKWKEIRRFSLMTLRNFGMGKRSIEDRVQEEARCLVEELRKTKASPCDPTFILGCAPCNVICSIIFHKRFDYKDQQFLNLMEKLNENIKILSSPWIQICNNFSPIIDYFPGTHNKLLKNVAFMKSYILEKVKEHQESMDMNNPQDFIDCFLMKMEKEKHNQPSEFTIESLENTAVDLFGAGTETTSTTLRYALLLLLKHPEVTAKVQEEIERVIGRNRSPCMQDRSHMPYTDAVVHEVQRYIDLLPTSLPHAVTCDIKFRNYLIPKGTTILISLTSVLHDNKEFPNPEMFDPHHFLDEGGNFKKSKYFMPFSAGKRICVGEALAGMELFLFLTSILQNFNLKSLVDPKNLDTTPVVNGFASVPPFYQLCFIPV

On to `CCNC(=O)Nc1ccc(-c2nc3c(c(N4CCOC[C@@H]4CC)n2)CCN(c2ncccn2)C3)cc1`, for which the figures for the IC50 (in data set [1]; in the data set on PC-3; in data set [2]) were 1.5 nM, 40 nM and 38 nM, respectively. The “inhibition (INH)” value on Cytochrome P450 2C19, on Cytochrome P450 2D6, at Cytochrome P450 2C9, on Cytochrome P450 1A2 and at Cytochrome P450 3A4 was “Not Active” each time.

As to `CCNC(=O)Nc1ccc(-c2nc3c(c(N4CCOC[C@@H]4C)n2)CN(c2cnccn2)CC3)cc1`, the CLhep predicted in data set [3] is 44 mL/min/kg; in [4], 80 mL/min/kg; in [13], 15 mL/min/kg. Besides, the fraction unbound is 0.03 in [5], 0.04 in data set [8] and 0.03 in data set [9]. For the same compound, the AUC in [6] came to 0.41 µM·h. The clearance in data set [7] amounted to 120 mL/min/kg. The bioavailability in [10] was determined as 29%. Also, in data set [11], the Vd turned out to be 1.4 L/kg. Further, in data set [12], the half-life was 10.8 min.

Take `CCOC(=O)Nc1ccc(-c2nc3c(c(N4CCOCC4)n2)CCN(C(=O)c2ccccc2)C3)cc1`: the IC50 in data set [1] was determined as 115 nM; in the data set with PC-3, 4800 nM.

Turning to `CCNC(=O)Nc1ccc(-c2nc3c(c(N4CCOCC4)n2)CCN(S(C)(=O)=O)C3)cc1`, the half-maximal inhibitory concentration (IC50) came to 43 nM in data set [1] and 430 nM in the data set with PC-3.

As to `CCNC(=O)Nc1ccc(-c2nc3c(c(N4CCOC[C@@H]4C)n2)CCN(c2cccnn2)C3)cc1`, the CLhep predicted is 19 mL/min/kg in data set [3], 34 mL/min/kg in data set [4] and 7.3 mL/min/kg in data set [13]. The IC50 in data set [1] is 13 nM; in the data set on PC-3, 140 nM; in data set [2], 290 nM. Besides, the “inhibition (INH)” value on Cytochrome P450 2C19, on Cytochrome P450 2D6, at Cytochrome P450 2C9, on Cytochrome P450 1A2 and on Cytochrome P450 3A4 was “Not Active” in each case. Further, the AUC in [6] came to 0.87 µM·h. Moreover, the clearance in data set [7] came to 44 mL/min/kg. The bioavailability in [10] was found to be 21.8%. For the same compound, the Vd in [11] was 1.7 L/kg. The compound also showed a half-life in data set [12] of 45 min.

With `CCNC(=O)Nc1ccc(-c2nc3c(c(N4CCOCC4)n2)CCN(C(=O)OC)C3)cc1`, the half-maximal inhibitory concentration (IC50) in data set [1] came out at 37 nM; in the data set with PC-3, 220 nM.

On to `CCNC(=O)Nc1ccc(-c2nc3c(c(N4CCOCC4)n2)CCN(C(=O)c2ccccc2)C3)cc1`, for which the half-inhibitory concentration (IC50) in [1] is 22 nM; in the data set with PC-3, 340 nM.

Regarding `CCNC(=O)Nc1ccc(-c2nc3c(c(N4CCOC[C@@H]4C)n2)CN(c2ncccn2)CC3)cc1`, the results for the CLhep predicted in data set [3], in data set [4] and in data set [13] were 44 mL/min/kg, 71 mL/min/kg and 16 mL/min/kg, respectively. The values for the fraction unbound in [5], in [8] and in data set [9] were 0.02, 0.03 and 0.03, respectively. This compound also came in with an exposure (AUC) in data set [6] of 2.9 µM·h. The compound further registered a clearance in data set [7] of 38 mL/min/kg. In data set [10], this compound gave a bioavailability of 62%. Besides, the Vd in data set [11] stood at 2.4 L/kg. The compound further gave a half-life in [12] of 102 min.

Take `CCNC(=O)Nc1ccc(-c2nc3c(c(N4CCOC[C@@H]4C)n2)CCN(c2cnccn2)C3)cc1`: the IC50 in [1] stood at 4.3 nM; in the data set on PC-3, 55 nM; in data set [2], 110 nM. Further, the “inhibition (INH)” value on Cytochrome P450 2C19, on Cytochrome P450 2D6, on Cytochrome P450 2C9, at Cytochrome P450 1A2 and at Cytochrome P450 3A4 was “Not Active” in each case.

In the case of `CCNC(=O)Nc1ccc(-c2nc3c(c(N4CCOCC4)n2)CCN(C(=O)OC(C)(C)C)C3)cc1`, the half-inhibitory concentration (IC50) in [1] was 22 nM.

`CCNC(=O)Nc1ccc(-c2nc3c(c(N4CCOC[C@@H]4C)n2)CCN(c2nnc(C)o2)C3)cc1`: the half-maximal inhibitory concentration (IC50) in data set [1] worked out at 22 nM; in the data set on PC-3 it was 310 nM; in data set [2], 130 nM. Besides, the “inhibition (INH)” value at Cytochrome P450 2C19, on Cytochrome P450 2D6, on Cytochrome P450 2C9, on Cytochrome P450 1A2 and at Cytochrome P450 3A4 was “Not Active” in each case.
